Data as given in ChEMBL document CHEMBL1156509, “Survival in the presence of antifungals: genome-wide expression profiling of Aspergillus niger in response to sublethal concentrations of caspofungin and fenpropimorph” (2007).
Calls of active or inactive are those of the source. No cut-off for these calls is given here.

What was measured:
Assay type in all cases: functional, organism-based
Aspergillus niger [1] = experiment: Antifungal activity against Aspergillus niger RD6.47 at 104.2 ug/mL by microtiter plate
How it was run: (§1)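 Reporter conidia (2×10^4 per well) were pre-grown 6 h at 37 °C in 2× CM in glass-bottom plates. An equal volume of a 2-fold dilution series (seven concentrations) was added, then 3 h at 30 °C. Medium was discarded and adherent germlings imaged. Growth inhibition was scored 0/1/2 from hyphal length.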

Aspergillus niger [2] = experiment: Induction of GFP tagged PagsA-H2B expression in Aspergillus niger RD6.47 at 104.2 ug/mL by fluorescence microscopy
How it was run: (§2)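 agsA promoter-GFP reporters, cytoplasmic (JvD1.1) or nuclear H2B-targeted (RD6.47). Germlings pre-grown 6 h at 37 °C in 2× CM, exposed 3 h at 30 °C to seven 2-fold dilutions. GFP levels were scored by fluorescence microscopy as 0 (basal), 1 (intermediate) or 2 (high). Controls: gpdA-H2B-GFP strain MA26.1 (positive), N402 (negative).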

Aspergillus niger [3] = experiment: Induction of GFP tagged PagsA expression in Aspergillus niger JvD1.1 at 104.2 ug/mL by fluorescence microscopy; how it was run: as §2
Aspergillus niger [4] = experiment: Antifungal activity against Aspergillus niger JvD1.1 at 104.2 ug/mL by microtiter plate; how it was run: as §1

SMILES	Activity (Aspergillus niger [1])	Activity (Aspergillus niger [2])	Activity (Aspergillus niger [3])	Activity (Aspergillus niger [4])
CCCCCCC(=O)CCCCCC/C=C/C[C@@H](O)[C@H](O)[C@@](N)(CO)C(=O)O	inactive	inactive	inactive	inactive
CCCCNC(=O)n1c(NC(=O)OC)nc2ccccc21	Active	inactive	inactive	Active
CCCN(CC)CC1COC2(CCC(C(C)(C)C)CC2)O1 (stereo not drawn)	Active	Active	Active	Active
CN(C/C=C/C#CC(C)(C)C)Cc1cccc2ccccc12	–	Active	Active	–
COC(=O)N(OC)c1ccccc1COc1ccn(-c2ccc(Cl)cc2)n1	Active	inactive	inactive	Active
